Measured values gathered from unrelated publications.
Compare with care: the assays were run in different laboratories.
Target: Tyrosine-protein kinase Lck (LCK, Homo sapiens, UniProt P06239)

| SMILES | test | conditions | remaining binding |
| --- | --- | --- | --- |
| CCN1CCN(Cc2ccc(C(=O)Nc3ccc(C)c(Oc4ccc5c(c4)CC(=O)N5)c3)cc2C(F)(F)F)CC1 | binding, competition with immobilised ligand | 1 µM | 22% |
| C[C@H]1CCN(c2nccc(-c3cnn4ncccc34)n2)C1 | binding | 1 µM | 98% |
| C=CC(=O)N1CCC(C(=O)NCC(=O)N2CCN(c3nc(-c4cnc(N)nc4C(F)F)nc(N4CCOCC4)n3)CC2)CC1 | binding, competition with immobilised ligand | 1 µM | 90% |
| F[C@@H]1CCN(c2nccc(-c3cnn4ncccc34)n2)C1 | binding | 1 µM | 100% |
| Nc1ncc2c(n1)-c1c([nH]c3ccc(C#CC4CC4)cc13)CCCC2 | binding, competition with immobilised ligand | 1 µM | 100% |
| COc1ncc2cc3ccccc3nc2c1C#N | binding, competition with immobilised ligand | 5 µM | 93% |
| COc1ccc2c(c1)O[C@@H](c1ccc(OC)c(OC)c1)C[C@H]2NC(=O)C1(c2ccc3c(c2)OC(F)(F)O3)CC1 | cell-free assay, competition with immobilised ligand | 1 µM | 100% |
| COc1cnc(Nc2cccc(S(N)(=O)=O)c2)nc1N1CCN(c2ccccc2)C(=O)C1 | binding, competition with immobilised ligand | 1 µM | 100% |
| N#Cc1ccc(Nc2ccc3[nH]c(=O)[nH]c3c2)c(Cl)c1 | cell-free assay, competition with immobilised ligand | 1 µM | 100% |
| O=C(NCC1CCOCC1)c1n[nH]cc1NC(=O)c1c(F)cccc1F | binding, competition with immobilised ligand | 1 µM | 100% |
| O=C(c1ccc(Nc2ncc(Cl)c(-c3cc4ccccc4s3)n2)cc1)N1CCC(N2CCCC2)CC1 | binding, competition with immobilised ligand | 1 µM | 21% |
| CCCOc1ccc([C@H]2[C@H](C(=O)O)[C@@H](c3ccc4c(c3)OCO4)CN2CC(=O)Nc2c(CC)cccc2CC)cc1 | cell-free assay, competition with immobilised ligand | 1 µM | 100% |
| O=C(c1ccc(Nc2ncc(Cl)c(-c3ccc(Cl)s3)n2)cc1)N1CCC(N2CCCC2)CC1 | binding, competition with immobilised ligand | 1 µM | 32% |
| c1cnn2ncc(-c3ccnc(N4CCC45COC5)n3)c2c1 | binding | 1 µM | 99% |
| CC1=C(C#N)[C@@H](c2ccc3[nH]nc(C)c3c2)C(C#N)=C(c2ccc(Cl)cc2)N1 | cell-free assay, competition with immobilised ligand | 1 µM | 100% |
| Cc1cnc(Nc2ccc(C(=O)N3CCC(N4CCCC4)CC3)cc2)nc1-c1cc2ccccc2s1 | binding, competition with immobilised ligand | 1 µM | 2.7% |
